Casp6 inh: blocks human caspase-6 cleavage activity. AID 686996. P55212. purified caspase-6, Z-VEID-R110 cleavage fluorescence. hit rate 0.53% among 350,000. inhibition, % at 12.5 µM;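 active = mean inhibition across replicates at least about 35%, with every replicate also reaching that limit, limit read from the data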;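 also: 0% = median of neutral control wells and 100% = no fluorescence left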
CaV13 ICDI inh: Disruptors of the CACNA1D IQ motif to Ca2+-dependent inactivation inhibitor domain association, primary screening, Förster resonance energy transfer in intact living …; HEK cells, CFP/YFP FRET ICDI-IQ, plate reader, 10 min; percent FRET-ratio fall versus neutral wells; inhibition, % at 12.3 µM; hit rate 0.098% among 340,000;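 active = mean replicate inhibition of at least 30% and at least 1% of replicates passing that level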;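 also: 0% = median of the neutral control wells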
NSD2 HMT inh: inhibitors of human histone methyltransferase NSD2; O96028; NSD2 peptide methylation, AlphaScreen, 120 min; inhibition, % at 12.5 µM; hit rate 0.54% among 310,000; AID 743445; in the data active = inhibition above about 50%
NPR2 activator: GC-B (human) receptor activation; P20594; HEK293-GC-B cells, CNP EC30, cGMP TR-FRET; 0% at EC30 CNP, 100% saturating CNP; activation, % at 10 µM; hit rate 0.11% among 370,000;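 active = activation at 10 µM reaching about 35% in either raw or pattern-adjusted values, limit read from the data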
Target sequence (P20594 whole entry, looked up): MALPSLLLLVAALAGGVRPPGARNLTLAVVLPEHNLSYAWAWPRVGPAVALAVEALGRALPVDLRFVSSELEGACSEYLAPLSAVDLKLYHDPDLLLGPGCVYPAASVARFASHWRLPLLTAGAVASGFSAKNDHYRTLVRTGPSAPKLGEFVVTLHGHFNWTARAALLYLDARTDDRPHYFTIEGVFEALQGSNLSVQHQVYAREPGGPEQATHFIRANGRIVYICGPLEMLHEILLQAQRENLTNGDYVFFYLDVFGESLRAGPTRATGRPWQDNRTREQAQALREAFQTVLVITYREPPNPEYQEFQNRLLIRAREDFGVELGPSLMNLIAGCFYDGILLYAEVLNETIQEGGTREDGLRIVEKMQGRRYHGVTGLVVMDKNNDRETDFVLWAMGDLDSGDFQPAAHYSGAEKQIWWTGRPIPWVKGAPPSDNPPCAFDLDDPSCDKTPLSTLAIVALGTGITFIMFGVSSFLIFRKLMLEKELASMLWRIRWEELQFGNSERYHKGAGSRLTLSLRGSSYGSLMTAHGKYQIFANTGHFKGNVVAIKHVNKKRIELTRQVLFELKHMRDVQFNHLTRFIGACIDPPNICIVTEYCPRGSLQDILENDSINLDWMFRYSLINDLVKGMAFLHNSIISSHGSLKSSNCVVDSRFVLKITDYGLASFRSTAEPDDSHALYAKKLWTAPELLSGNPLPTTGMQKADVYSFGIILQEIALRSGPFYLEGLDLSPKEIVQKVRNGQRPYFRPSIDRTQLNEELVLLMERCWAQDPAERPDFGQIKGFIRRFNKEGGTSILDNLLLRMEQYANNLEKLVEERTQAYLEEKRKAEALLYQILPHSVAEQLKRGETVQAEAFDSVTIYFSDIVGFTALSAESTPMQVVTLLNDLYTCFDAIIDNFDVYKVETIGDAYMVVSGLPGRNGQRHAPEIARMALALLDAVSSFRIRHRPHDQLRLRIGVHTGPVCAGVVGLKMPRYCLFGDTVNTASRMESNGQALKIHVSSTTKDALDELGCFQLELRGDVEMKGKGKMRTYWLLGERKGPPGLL
GC-A act: GC-A (human) enzyme activation | HEK293 GC-A cells, cGMP TR-FRET, EC30 ANP; 0% at EC30 ANP, 100% saturating ANP | hit rate 0.14% among 370,000 | activation, % at 10 µM | AID 1671463; in the data active = activation above about 40%
FN deposit inh: fibronectin deposition inhibition; AH1F fibroblasts, Alexa488-fibronectin deposition fluorescence, overnight; inhibition, % at 12.6 µM; hit rate 0.086% among 350,000; AID 743247;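 active = mean inhibition across replicates of 30% or more, regardless of how many single replicates reach that level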;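 also: positive control wells lacked labelled fibronectin entirely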
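Test system: AH1F fibroblast monolayer depositing Alexa488-labelled fibronectin into matrix. Input: 10000 cells per well. Technique: fluorescence, ex 485 nm, em 525 nm. Buffer or medium: DMEM plus 2% serum, read in PBS. Timing: 1 h cell adhesion before compound, then overnight fibronectin incubation. Compound: single dose, pinned. Read-out basis: inhibition from reduced deposited-fibronectin fluorescence.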
CASP1 counter: selectivity counter-screen: inhibitors of human caspase-1 | purified caspase-1, Z-YVAD-R110 cleavage fluorescence | shares compounds with Casp6 inh | activity change, negative = inhibition, % at 35 µM | 100 tested, under 10 active;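 active = compounds lowering fluorescence whose fitted half-maximal concentration is no more than twice their top tested dose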
AlphaScreen art: interferes with AlphaScreen signal, flagging NSD2 false positives; AlphaScreen artifact counterscreen, preloaded methylated H4 peptide; hit rate 9.4% among 1,500; AC35, µM (highest dose often 10 µM), without a hit: at the highest dose activity change, negative = signal loss; shares compounds with NSD2 HMT inh; AID 1053174; call rule not given here
An asterisk follows results filed as active. A selection: hits, their analogues and other compounds. The true share with any hit is near 0.99%.

What do the screens show for `CC(Nc1cccc2ccccc12)C(=O)N/N=C/c1ccccn1` (stereo unspecified)?
CaV13 ICDI inh: -8; NSD2 HMT inh: 132*; NPR2 activator: -1; GC-A act: -4; AlphaScreen art: -8%

What do the screens show for `O=C(COC(=O)c1ccc([N+](=O)[O-])s1)Nc1ccccc1`?
CaV13 ICDI inh: -8; NSD2 HMT inh: 69*; NPR2 activator: -1; GC-A act: 2; CASP1 counter: 0; AlphaScreen art: -1%

What do the screens show for `C[C@H](CO)N1C[C@H](C)[C@H](CN(C)Cc2ccc(Cl)c(Cl)c2)OCc2cnnn2CCCC1=O`?
Casp6 inh: 1; FN deposit inh: 9

How did CN(C)S(=O)(=O)c1cccc(NC(=O)c2cc([N+](=O)[O-])ccc2N2CCCCC2)c1 do in these assays?
Casp6 inh: 2; CaV13 ICDI inh: -5; NSD2 HMT inh: 0; NPR2 activator: 2; GC-A act: -1; FN deposit inh: 15

What do the screens show for `Cc1nn(-c2ccccc2)c(C)c1NC(=O)COC(=O)c1ccccc1`?
Casp6 inh: -1; CaV13 ICDI inh: -3; NSD2 HMT inh: -3; NPR2 activator: 4; GC-A act: -1; FN deposit inh: -6

How did COc1ccc2c3c(n(C)c2c1)[C@@H](CO)N(C(=O)C1CCCC1)CC31CN(C)C1 do in these assays?
Casp6 inh: -4

Results for CCN(CC)CCNC(=S)Nc1ccc2nc(N3CCCC3)cc(C)c2c1 ?
Casp6 inh: -53; CaV13 ICDI inh: -5; NSD2 HMT inh: 66*; NPR2 activator: 2; GC-A act: 8; FN deposit inh: -5; AlphaScreen art: -4%

How did O=C1c2ccccc2C(=O)N1CCC(c1ccc(F)cc1)c1ccco1 (stereo unspecified) do in these assays?
CaV13 ICDI inh: -6; NSD2 HMT inh: 119*; NPR2 activator: 2; GC-A act: 0; AlphaScreen art: -2%

How did CCN(CC)CCCNc1nc(-n2nc(C)cc2C)nc2sc3c(c12)CC(C)(C)OC3 do in these assays?
Casp6 inh: -12; CaV13 ICDI inh: -5; NSD2 HMT inh: 76*; NPR2 activator: -5; GC-A act: -2; FN deposit inh: 1; AlphaScreen art: -5%

What do the screens show for `C[C@H]1CN([C@@H](C)CO)C(=O)c2cc(NC(=O)NC3CCCCC3)ccc2O[C@H]1CN(C)C(=O)Nc1ccc2c(c1)OCO2`?
Casp6 inh: -4; FN deposit inh: 1

How did O=C(COC(=O)/C=C/c1cccc(Cl)c1)NCCC1=CCCCC1 do in these assays?
CaV13 ICDI inh: -5; NSD2 HMT inh: -2; NPR2 activator: 0; GC-A act: -3; FN deposit inh: 9

What do the screens show for `O=C(C[C@@H]1CC[C@H]2[C@@H](COC[C@@H](O)CN2CC2CCCCC2)O1)NCc1ccc(Cl)cc1`?
Casp6 inh: 0; FN deposit inh: -6

Results for O=C(CCc1ccccc1)NCCSc1ccccc1 ?
Casp6 inh: -9; CaV13 ICDI inh: -3; NSD2 HMT inh: -4; NPR2 activator: 1; GC-A act: -4; FN deposit inh: 7

Results for COc1cc(N(C(C)=O)c2ccc(O)c(C(=O)O)c2)c2ncccc2c1 ?
Casp6 inh: 44*; CaV13 ICDI inh: -6; NSD2 HMT inh: 86*; NPR2 activator: -2; GC-A act: -3; FN deposit inh: -7; CASP1 counter: -2; AlphaScreen art: -2%

What do the screens show for `COCC(=O)N(C)C[C@@H]1Oc2cc(-c3ccc(C#N)cc3)ccc2S(=O)(=O)N([C@@H](C)CO)C[C@@H]1C`?
Casp6 inh: 2; FN deposit inh: 6

How did O=c1c(O)cccc2cc(O)c(O)c(O)c12 do in these assays?
Casp6 inh: 98*; CaV13 ICDI inh: -2; NSD2 HMT inh: 128*; NPR2 activator: -3; GC-A act: -3; FN deposit inh: -1; CASP1 counter: -10; AlphaScreen art: 1.6µM*

What do the screens show for `Cc1nnc(Sc2cc(NCCCO)c([N+](=O)[O-])c3nonc23)s1`?
Casp6 inh: 13; CaV13 ICDI inh: -1; NPR2 activator: 10; GC-A act: 28; FN deposit inh: -3

What do the screens show for `O=C(C[C@H]1CC[C@H]2[C@@H](COC[C@H](O)CN2C(=O)Cc2ccccc2)O1)NC1CCCC1`?
Casp6 inh: 1; FN deposit inh: -15

What do the screens show for `O=C(C[C@H]1CC[C@H]2[C@@H](COC[C@@H](O)CN2Cc2cc(F)ccc2F)O1)N1CCc2ccccc2C1`?
Casp6 inh: 0; FN deposit inh: -13

Results for Cc1ccc(C(=O)NCCn2c(N)c(C#N)c3nc4ccccc4nc32)cc1 ?
CaV13 ICDI inh: -5; NSD2 HMT inh: 55*; NPR2 activator: -8; GC-A act: -13; FN deposit inh: -11; AlphaScreen art: 0%

Results for CCOc1c(O)ccc(/C=C2\SC(=S)NC2=O)c1[N+](=O)[O-] ?
Casp6 inh: 61*; CaV13 ICDI inh: -5; NSD2 HMT inh: 53*; NPR2 activator: -8; GC-A act: -1; CASP1 counter: 9; AlphaScreen art: -5%

What do the screens show for `C[C@@H]1CN([C@@H](C)CO)C(=O)c2cc(C3=CCCCC3)cnc2O[C@@H]1CN(C)Cc1ccccc1`?
Casp6 inh: 2

Results for O=C(Cc1ccc(Cl)cc1)Nc1ncc([N+](=O)[O-])s1 ?
Casp6 inh: 0; CaV13 ICDI inh: -20; NSD2 HMT inh: 3; NPR2 activator: 4; GC-A act: 0; FN deposit inh: -4

Results for CCC(=O)Nc1ccc2c(c1)OC[C@@H](C)N(CC1CCCCC1)C[C@H](C)[C@H](OC)CN(C)C2=O ?
FN deposit inh: 6

What do the screens show for `C[C@H](CO)N1C[C@H](C)[C@@H](CN(C)Cc2ccc(Cl)c(Cl)c2)Oc2ccc(NS(=O)(=O)c3cccs3)cc2CC1=O`?
Casp6 inh: -2

What do the screens show for `CCCC#Cc1ccc2c(c1)O[C@H](CN(C)C(C)=O)[C@H](C)CN([C@@H](C)CO)S2(=O)=O`?
Casp6 inh: 0; FN deposit inh: 10

Results for O=C(/C=C/c1ccc(O)c(O)c1)O[C@@H]1C[C@](O)(C(=O)O)C[C@@H](O)[C@H]1O ?
CaV13 ICDI inh: -6; NPR2 activator: -2; GC-A act: 5; FN deposit inh: -1

Assay outcomes deposited in PubChem by several laboratories.
